Test results published in ChEMBL document CHEMBL1138612, “Inhibition of monoamine oxidase by (E)-styrylisatin analogues” (Bioorg Med Chem Lett, 2009).

Tests used:
[1] = molecular target: T1, Amine oxidase [flavin-containing] A (Homo sapiens, UniProt P21397); assay: Inhibition of recombinant wild-type MAOA from human liver expressed in Pichia pastoris
T1 sequence (P21397 whole entry): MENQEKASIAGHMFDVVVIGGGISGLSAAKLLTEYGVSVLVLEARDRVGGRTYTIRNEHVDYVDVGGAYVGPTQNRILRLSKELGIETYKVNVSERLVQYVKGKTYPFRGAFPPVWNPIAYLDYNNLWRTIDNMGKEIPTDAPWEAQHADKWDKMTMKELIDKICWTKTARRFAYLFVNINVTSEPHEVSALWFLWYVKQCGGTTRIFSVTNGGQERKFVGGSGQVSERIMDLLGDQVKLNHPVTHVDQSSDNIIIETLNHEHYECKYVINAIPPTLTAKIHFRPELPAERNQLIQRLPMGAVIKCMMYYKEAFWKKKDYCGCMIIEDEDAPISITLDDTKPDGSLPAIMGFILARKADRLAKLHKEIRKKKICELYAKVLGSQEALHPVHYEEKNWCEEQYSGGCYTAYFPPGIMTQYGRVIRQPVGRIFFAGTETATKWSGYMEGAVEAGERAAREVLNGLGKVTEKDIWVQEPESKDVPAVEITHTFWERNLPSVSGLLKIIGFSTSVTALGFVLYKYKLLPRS

[2] = molecular target: T2, Amine oxidase [flavin-containing] B (Homo sapiens, UniProt P27338); assay: Inhibition of recombinant wild-type MAOB from human liver expressed in Pichia pastoris
T2 sequence (P27338 whole entry): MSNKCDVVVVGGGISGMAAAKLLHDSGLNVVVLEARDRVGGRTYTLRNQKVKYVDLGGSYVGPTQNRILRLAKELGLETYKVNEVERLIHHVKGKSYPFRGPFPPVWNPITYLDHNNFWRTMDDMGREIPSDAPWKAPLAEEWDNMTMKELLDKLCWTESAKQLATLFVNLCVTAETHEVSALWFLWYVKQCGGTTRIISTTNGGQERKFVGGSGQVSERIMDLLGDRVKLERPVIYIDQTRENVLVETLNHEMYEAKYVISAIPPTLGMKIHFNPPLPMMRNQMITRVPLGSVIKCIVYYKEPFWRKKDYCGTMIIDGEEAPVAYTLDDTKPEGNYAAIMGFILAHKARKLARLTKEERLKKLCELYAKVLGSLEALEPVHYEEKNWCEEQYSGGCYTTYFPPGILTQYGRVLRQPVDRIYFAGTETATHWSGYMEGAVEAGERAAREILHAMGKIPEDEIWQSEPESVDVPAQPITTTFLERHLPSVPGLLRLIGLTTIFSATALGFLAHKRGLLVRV

[3] = Inhibition of baboon liver MAOB; parameters: species or system Papio hamadryas
Method in brief: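 Baboon liver mitochondrial fractions as MAO-B source, with MMTP as substrate. IC50 from means ± SEM of duplicate determinations. Reversibility was tested by preincubating inhibitor (40 nM) with the mitochondria for 0, 15, 30 and 60 min.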

[4] = Inhibition of human MAOB […] mutant
[5] = species on record: Homo sapiens; assay: Selectivity ratio of Ki for recombinant wild-type MAOA from human liver to Ki for recombinant wild-type MAOB from human liver
Method in brief: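 Substrates were p-CF3-benzylamine for MAO-A (243 nm) and benzylamine for MAO-B (250 nm), six concentrations 50–3000 µM, three inhibitor levels. Ki from apparent Km versus inhibitor; selectivity = Ki(MAO-A)/Ki(MAO-B).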

Row | Ki [1] [µM] | Ki [2] [µM] | IC50 [3] [µM] | Ki [4] [µM] | Ratio Ki [5] | Structure (SMILES)
1 | 2.2 |  |  |  |  | O=C1Nc2ccc(/C=C/c3cccc(F)c3)cc2C1=O
2 | 5.6 | 1.4 | 0.0207 | 12.5 | 2.5 | O=C1Nc2ccc(/C=C/c3cccc(Cl)c3)cc2C1=O
3 | 0.78 | 0.31 | 0.0417 | 1.1 | 5 | O=C1Nc2ccc(/C=C/c3ccccc3)cc2C1=O
